Results: ChEMBL document CHEMBL3868584, “Cerasoidine, a Bis-aporphine Alkaloid Isolated from Polyalthia cerasoides during Screening for Wnt Signal Inhibitors” (J Nat Prod, 2016)
Calls of active or inactive are those of the source. The calls are words filed in the database; no cut-off is given here.

Key:
[1] = Cytotoxicity against human STF/293 cells assessed as reduction in cell viability at 2 to 10 uM after 24 hrs by fluorescein diacetate based assay; format: toxicity; conditions: hek293, 24 h
[2] = Inhibition of Wnt signalling in human STF/293 cells assessed as suppression of TCF/beta-catenin-mediated transcriptional activity after 24 hrs by superTOPflash reporter gene assay; format: cell-based; conditions: STF/293, 24 h
[3] = Cytotoxicity against human STF/293 cells assessed as reduction in cell viability at 0.5 to 2 uM after 24 hrs by fluorescein diacetate based assay; format: toxicity; conditions: hek293, 24 h
[4] = Cytotoxicity against human STF/293 cells assessed as reduction in cell viability at 10 to 40 uM after 24 hrs by fluorescein diacetate based assay; format: toxicity; conditions: hek293, 24 h
[5] = Inhibition of Wnt signalling in human SW480 cells assessed as decrease in beta-catenin level in nucleus at 20 to 60 uM after 24 hrs by Western blot analysis; format: cell-based
Procedure, shortened: (§1)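 SW480 colon cancer cells were treated, then whole, cytoplasmic and nuclear lysates were prepared. These were immunoblotted with anti-β-catenin and anti-c-myc antibodies. β-Actin served as the cytoplasmic fraction control and histone H1 as the nuclear fraction control.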

[6] = Inhibition of Wnt signalling in human SW480 cells assessed as decrease in c-myc level after 24 hrs by Western blot analysis; format: cell-based; procedure, shortened: as §1
[7] = Inhibition of Wnt signalling in human STF/293 cells assessed as decrease in c-myc levels after 24 hrs by Western blot analysis; format: cell-based
Procedure, shortened: (§2)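 STF/293 cells were exposed to the test agent and lysed. Lysates were immunoblotted for β-catenin, c-myc and PPARδ, with β-actin as the protein loading control.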

[8] = Inhibition of Wnt signalling in human STF/293 cells assessed as decrease in beta-catenin levels after 24 hrs by Western blot analysis; format: cell-based; procedure, shortened: as §2
[9] = Inhibition of Wnt signalling in human STF/293 cells assessed as decrease in PPARdelta levels after 24 hrs by Western blot analysis; format: cell-based; procedure, shortened: as §2

Row | SMILES | Activity [1] | IC50 [2] [µM] | Activity [3] | also measured
1 | COc1cc2c(cc1O)CCn1c-2cc2ccc(O)c(OC)c2c1=O | Non-Toxic | 8.7 |  | 
2 | COc1cc2c(cc1OC)-c1cc3ccc(OC)c(OC)c3c(=O)n1CC2 |  | 0.6 | Non-Toxic | 
3 | COc1ccc2c(c1)C(=O)c1nccc3cc4c(c-2c13)OCO4 [ATHEROSPERMIDINE] | Non-Toxic | 7.1 |  | 
4 | COc1ccc2c(c1)c(-c1c3c4c(cc5c(c4c4ccc(OC)cc14)OCO5)CCN3)c1c3c(cc4c(c32)OCO4)CCN1 [BIDEBILINE E] |  | 20.2 |  | Activity [4]: Non-Toxic; inhibition [5]: Active; inhibition [6]: Dose-dependent effect
5 | O=C1c2ccccc2-c2c3c(cc4ccnc1c24)OCO3 [LIRIODENINE] |  | 0.6 | Non-Toxic | inhibition [7]: Dose-dependent effect; inhibition [8]: Dose-dependent effect; inhibition [9]: Dose-dependent effect
